The values below come from ChEMBL document CHEMBL1671627, “Increasing trends in antimicrobial resistance among clinically important anaerobes and Bacteroides fragilis isolates causing nosocomial infections: emerging resistance to carbapenems” (2008).

Assay [1] concerns Bacteroides thetaiotaomicron. In words: Antibacterial activity against beta-lactamase producing Bacteroides thetaiotaomicron assessed as susceptible isolates by CLSI agar dilution method in presence of clavulanate. The format is functional. The method, boiled down:
(§1)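 Agar dilution per CLSI guidelines on nonduplicate anaerobic bloodstream isolates collected at NTUH, January to December 2006. Isolates were spotted by Steers replicator onto supplemented Brucella blood agar and incubated anaerobically for 48 h at 35°C. MIC was the lowest drug concentration that inhibited growth. B. fragilis ATCC 25285, B. thetaiotaomicron ATCC 29741 and E. lentum ATCC 43055 were run as QC in each run.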

Assay [2] deals with Phocaeicola vulgatus. Briefly: Antibacterial activity against beta-lactamase producing Bacteroides vulgatus by CLSI agar dilution method in presence of clavulanate. The format is functional. The gist of the method:
(§2)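 CLSI agar dilution MICs for anaerobic blood isolates (nonduplicate) collected from bloodstream-infection patients at a Taiwanese tertiary hospital, January–December 2006. Isolates were spotted by Steers replicator onto supplemented Brucella blood agar and incubated anaerobically for 48 h at 35°C. MIC was the lowest drug concentration inhibiting growth. Each run included B. fragilis ATCC 25285, B. thetaiotaomicron ATCC 29741 and E. lentum ATCC 43055 as quality-control strains.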

Assay [3] concerns Bacteroides uniformis. In words: Antibacterial activity against beta-lactamase producing Bacteroides uniformis by CLSI agar dilution method in presence of clavulanate. The format is functional. The method, boiled down:
as §1

Assay [4] deals with Bacteroides caccae. In words: Antibacterial activity against beta-lactamase producing Bacteroides caccae assessed as susceptible isolates by CLSI agar dilution method in presence of clavulanate. Type of assay: functional. The gist of the method:
as §1

For assay [5], the system named is Fusobacterium varium. In words: Antibacterial activity against Fusobacterium varium by CLSI agar dilution method in presence of clavulanate. The format is functional. The gist of the method:
as §1
Background: Agar dilution tests growth on a series of plates holding different concentrations.

Assay [6] deals with Fusobacterium mortiferum. Briefly: Antibacterial activity against Fusobacterium mortiferum assessed as resistant isolates by CLSI agar dilution method in presence of clavulanate. Type of assay: functional. The method, boiled down: (§3)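 207 nonduplicate anaerobic blood isolates from patients with bloodstream infections at NTUH, collected January–December 2006. MICs were determined by agar dilution following CLSI guidelines. Inocula were applied with a Steers replicator onto supplemented Brucella blood agar and incubated 48 h at 35°C in an anaerobic chamber. MIC was the lowest concentration inhibiting growth. B. fragilis ATCC 25285, B. thetaiotaomicron ATCC 29741 and E. lentum ATCC 43055 served as controls in each run.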

The subject of assay [7] is Prevotella intermedia. Briefly: Antibacterial activity against Prevotella intermedia assessed as susceptible isolates by CLSI agar dilution method in presence of clavulanate. Type of assay: functional. The gist of the method: as §1
The subject of assay [8] is Prevotella buccae. In words: Antibacterial activity against Prevotella buccae assessed as resistant isolates by CLSI agar dilution method in presence of clavulanate. The format is functional, Segatella buccae. The gist of the method:
as §3

The test system of assay [9] is Clostridium tertium. Briefly: Antibacterial activity against beta-lactamase producing Clostridium tertium assessed as resistant isolates by CLSI agar dilution method in presence of clavulanate. Type of assay: functional. The method, boiled down:
as §3

For assay [10], the system named is Peptoniphilus asaccharolyticus. Briefly: Antibacterial activity against beta-lactamase producing Peptoniphilus asaccharolyticus by CLSI agar dilution method in presence of clavulanate. The format is functional. The method, boiled down: as §2
The subject of assay [11] is Bacteroides fragilis. In words: Antibacterial activity against Bacteroides fragilis assessed as resistant isolates by CLSI agar dilution method. The format is functional.
The subject of assay [12] is Bacteroides fragilis. In words: Antibacterial activity against Bacteroides fragilis assessed as susceptible isolates by CLSI agar dilution method in presence of Tazobactam. The format is functional. The gist of the method: as §1
The test system of assay [13] is Bacteroides fragilis. Briefly: Antibacterial activity against Bacteroides fragilis assessed as resistant isolates by CLSI agar dilution method in presence of Tazobactam. The format is functional. The method, boiled down:
as §3

The subject of assay [14] is Bacteroides thetaiotaomicron. In words: Antibacterial activity against beta-lactamase producing Bacteroides thetaiotaomicron assessed as resistant isolates by CLSI agar dilution method. The format is functional.
Assay [15] relates to Bacteroides thetaiotaomicron. Briefly: Antibacterial activity against beta-lactamase producing Bacteroides thetaiotaomicron assessed as susceptible isolates by CLSI agar dilution method in presence of Tazobactam. The format is functional. The gist of the method:
as §1

Assay [16] has as its system Phocaeicola vulgatus. In words: Antibacterial activity against beta-lactamase producing Bacteroides vulgatus assessed as resistant isolates by CLSI agar dilution method in presence of Tazobactam. Type of assay: functional. The method, boiled down: as §3
Assay [17] has as its system Bacteroides uniformis. Briefly: Antibacterial activity against beta-lactamase producing Bacteroides uniformis assessed as susceptible isolates by CLSI agar dilution method. The format is functional.
The subject of assay [18] is Bacteroides uniformis. Briefly: Antibacterial activity against beta-lactamase producing Bacteroides uniformis assessed as resistant isolates by CLSI agar dilution method. The format is functional.
For assay [19], the system named is Bacteroides uniformis. Briefly: Antibacterial activity against beta-lactamase producing Bacteroides uniformis assessed as susceptible isolates by CLSI agar dilution method in presence of Tazobactam. The format is functional. The gist of the method: as §1
The test system of assay [20] is Bacteroides uniformis. Briefly: Antibacterial activity against beta-lactamase producing Bacteroides uniformis assessed as resistant isolates by CLSI agar dilution method in presence of Tazobactam. The format is functional. The gist of the method:
as §3

Assay [21] deals with Bacteroides caccae. Briefly: Antibacterial activity against beta-lactamase producing Bacteroides caccae assessed as resistant isolates by CLSI agar dilution method. Type of assay: functional.
Assay [22] concerns Bacteroides caccae. In words: Antibacterial activity against beta-lactamase producing Bacteroides caccae assessed as susceptible isolates by CLSI agar dilution method in presence of Tazobactam. The format is functional. The gist of the method:
as §1

In assay [23] the test system is Fusobacterium mortiferum. In words: Antibacterial activity against Fusobacterium mortiferum assessed as resistant isolates by CLSI agar dilution method. The format is functional.
In assay [24] the test system is Fusobacterium varium. In words: Antibacterial activity against Fusobacterium varium by CLSI agar dilution method in presence of Tazobactam. The format is functional. The gist of the method: as §1
Another assay concerns Fusobacterium nucleatum. Briefly: Antibacterial activity against Fusobacterium nucleatum assessed as susceptible isolates by CLSI agar dilution method in presence of Tazobactam. Type of assay: functional. The method, boiled down: as §1
Assay [25] concerns Fusobacterium mortiferum. In words: Antibacterial activity against Fusobacterium mortiferum assessed as susceptible isolates by CLSI agar dilution method in presence of Tazobactam. Type of assay: functional. The method, boiled down:
as §1

The test system of assay [26] is Fusobacterium mortiferum. Briefly: Antibacterial activity against Fusobacterium mortiferum assessed as resistant isolates by CLSI agar dilution method in presence of Tazobactam. Type of assay: functional. The gist of the method: as §3
Assay [27] relates to Prevotella intermedia. Briefly: Antibacterial activity against Prevotella intermedia by CLSI agar dilution method. Type of assay: functional.
Assay [28] concerns Prevotella buccae. In words: Antibacterial activity against Prevotella buccae assessed as susceptible isolates by CLSI agar dilution method in presence of Tazobactam. The format is functional, Segatella buccae. The gist of the method:
as §1

The test system of assay [29] is Prevotella buccae. In words: Antibacterial activity against Prevotella buccae assessed as resistant isolates by CLSI agar dilution method in presence of Tazobactam. Type of assay: functional, Segatella buccae. The method, boiled down:
as §3

Assay [30] has as its system Prevotella intermedia. Briefly: Antibacterial activity against Prevotella intermedia assessed as resistant isolates by CLSI agar dilution method in presence of Tazobactam. The format is functional. The gist of the method: as §3
The subject of another assay is Clostridium perfringens. In words: microbe, parasite or virus in culture. Type of assay: functional.
The subject of assay [31] is Bacteroides fragilis. Briefly: Antibacterial activity against Bacteroides fragilis by CLSI agar dilution method. The format is functional.
The subject of assay [32] is Clostridium paraputrificum. Briefly: Antibacterial activity against beta-lactamase producing Clostridium paraputrificum assessed as susceptible isolates by CLSI agar dilution method in presence of Tazobactam. The format is functional. The gist of the method:
as §2

For assay [33], the system named is Clostridium tertium. Briefly: Antibacterial activity against beta-lactamase producing Clostridium tertium assessed as susceptible isolates by CLSI agar dilution method in presence of Tazobactam. The format is functional. The method, boiled down:
as §2

For a further assay, the system named is Clostridium septicum. In words: Antibacterial activity against beta-lactamase producing Clostridium septicum assessed as resistant isolates by CLSI agar dilution method in presence of Tazobactam. The format is functional. The gist of the method: as §3
For assay [34], the system named is Clostridium tertium. In words: Antibacterial activity against beta-lactamase producing Clostridium tertium assessed as resistant isolates by CLSI agar dilution method in presence of Tazobactam. The format is functional. The gist of the method: as §3
A further assay relates to Parvimonas micra. Briefly: Antibacterial activity against beta-lactamase producing Micromonas micros assessed as resistant isolates by CLSI agar dilution method. The format is functional.
For assay [35], the system named is Peptoniphilus asaccharolyticus. Briefly: Antibacterial activity against beta-lactamase producing Peptoniphilus asaccharolyticus assessed as resistant isolates by CLSI agar dilution method in presence of Tazobactam. The format is functional. The gist of the method:
as §3

Structures are written as SMILES. Values after ≈ are worked out from the molar mass of the structure shown. A value given as a limit tells only on which side of the number the result lay.

Take `CC1(C)S[C@@H]2[C@H](NC(=O)[C@H](N)c3ccc(O)cc3)C(=O)N2[C@H]1C(=O)O` [AMOXICILLIN]: the Activity in [1] came out at 63%; in the assay with Bacteroides caccae [4], 53%; in the assay with Fusobacterium mortiferum [6], 7%; in the assay with Prevotella intermedia [7] it was 81%; in the assay with Prevotella buccae [8] it was 6%; in the assay with Clostridium tertium [9] it was 4%. Moreover, the MIC50 with Phocaeicola vulgatus [2] was determined as 8 µg/mL; in the assay with Bacteroides uniformis [3], 8 µg/mL; in the assay with Fusobacterium varium [5] it was 2 µg/mL; in assay [10], 0.25 µg/mL. Also, the MIC90 is 32 µg/mL in the assay on Phocaeicola vulgatus [2], 32 µg/mL with Bacteroides uniformis [3], 4 µg/mL in the assay with Fusobacterium varium [5] and 2 µg/mL in assay [10].
In the case of `CCN1CCN(C(=O)N[C@@H](C(=O)N[C@@H]2C(=O)N3[C@@H]2SC(C)(C)[C@@H]3C(=O)O)c2ccccc2)C(=O)C1=O` [PIPERACILLIN], the Activity in the assay on Bacteroides fragilis [11] worked out at 35%; with Bacteroides fragilis [12], 95%; in the assay with Bacteroides fragilis [13] it was 2%; in assay [14] it was 37%; in assay [15], 93%; in the assay on Phocaeicola vulgatus [16], 4%. Besides, the Activity in the assay with Bacteroides uniformis [17] was 35%; in the assay on Bacteroides uniformis [18], 65%; with Bacteroides uniformis [19], 96%; in the assay on Bacteroides uniformis [20], 4%; in the assay on Bacteroides caccae [21] it was 65%; in the assay on Bacteroides caccae [22] it was 96%. For the same compound, the Activity is recorded as 10% in the assay on Fusobacterium mortiferum [23]; 100% in the assay on Fusobacterium nucleatum; 100% in the assay on Fusobacterium mortiferum [25]; 0% with Fusobacterium mortiferum [26]; 100% in the assay with Prevotella buccae [28]; 0% with Prevotella buccae [29]. Further, the Activity in the assay with Prevotella intermedia [30] came to 0%; in assay [32] it was 100%; in the assay with Clostridium tertium [33], 100%; in the assay on Clostridium septicum, 0%; with Clostridium tertium [34], 0%; with Parvimonas micra it was 3%. Besides, the Activity in assay [35] is 0%. Moreover, the MIC50 worked out at 0.5 µg/mL in the assay on Fusobacterium varium [24], 16 µg/mL (≈ 30.9 µM) with Prevotella intermedia [27], 0.5 µg/mL (≈ 0.966 µM) in the assay with Clostridium perfringens and 8 µg/mL (≈ 15.5 µM) in the assay on Bacteroides fragilis [31]. The MIC90 in the assay on Fusobacterium varium [24] is 2 µg/mL; with Prevotella intermedia [27] it was 128 µg/mL (≈ 247 µM); with Clostridium perfringens it was 2 µg/mL (≈ 3.86 µM); in the assay on Bacteroides fragilis [31] it was above 128 µg/mL.
